Where a SMILES comes first, the peptide text is derived from it. [ ]: non-standard residue; d: D form. The star is where a group is joined. ξ: configuration not given here. Boc = CC(C)(C)OC(=O)*; ξOrn = NCCCC(N)C(=O)O; OtBu = CC(C)(C)O*; Sar = CNCC(=O)O
Columns and labels:
Plasmodium berghei [1] = assay: Antimalarial activity against schizonts of chloroquine-sensitive Plasmodium berghei ANKA 2.34 after 16 hrs; format: functional, organism-based; settings: ANKA 2.34, 16 h
Summary of the method: (§1)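 P. berghei cultures were exposed to peptides in PBS with 0.1% DMSO and 5% ethanol for 16 h at 37 °C, with chloroquine as positive control. Smears were made from 0.5 mL culture samples and schizonts counted per 2000 erythrocytes. Four concentrations were each run in duplicate and averaged. IC50 is the concentration giving 50% fewer schizonts than drug-free controls, extrapolated from the concentration–response curve.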

Plasmodium berghei [2] = assay: Antimalarial activity against schizonts of chloroquine-sensitive Plasmodium berghei ANKA 2.34 assessed as chemosuppression of schizont numbers at 200 uM after 16 hrs relative to control; format: functional
Summary of the method: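 Peptides in PBS with 0.1% DMSO and 5% ethanol were incubated with P. berghei cultures for 16 h at 37 °C, with chloroquine as positive control. Schizonts per 2000 erythrocytes were counted on smears from 0.5 mL culture samples, in duplicate and averaged. Reduction in schizont number is expressed against drug-free control cultures.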

Plasmodium berghei [3] = assay: Antimalarial activity against Plasmodium berghei; format: functional, organism-based; summary of the method: as §1

Row | IC50 (Plasmodium berghei [1]) | IC50 (Plasmodium berghei [3]) | SMILES | Activity (Plasmodium berghei [2])
1 | 3.89 µM |  | CC(C)[C@@H]1NC(=O)[C@H](Cc2ccccc2)NC1=O | 61.07%
2 | 0.06 µM |  | CCN(CC)CCCC(C)Nc1ccnc2cc(Cl)ccc12 (stereo not given) [CHLOROQUINE] | 100%
3 | 4.26 µM |  | O=C1CNC(=O)[C@H](Cc2ccccc2)N1 | 70.37%
4 |  | 2.5 µM | NCCCC[C@H](N)C(=O)N[C@@H](Cc1ccccc1)C(=O)N[C@@H](Cc1ccccc1)C(=O)NC(CCCN)C(=O)O (stereo not given in full) (H-KFF[ξOrn]-OH) | 
5 | 2.81 µM |  | CC(C)[C@H](NC(=O)OC(C)(C)C)C(=O)N[C@H](C(=O)OC(C)(C)C)C(C)C (Boc-Val-Val-OtBu) | 77.64%
6 | 3.05 µM |  | COC(=O)[C@@H](NC(=O)[C@@H](CCCNC(=O)OCc1ccccc1)NC(=O)OC(C)(C)C)C(C)C | 57.2%
7 | 7.07 µM |  | CC(C)[C@H](NC(=O)OC(C)(C)C)C(=O)N[C@@H](Cc1ccccc1)C(=O)OC(C)(C)C (Boc-Val-Phe-OtBu) | 73.08%
8 | 3.23 µM |  | CC(C)[C@@H]1NC(=O)CNC1=O | 88.03%
9 | 164 µM |  | CC(C)(C)OC(=O)NCC(=O)N[C@@H](Cc1ccccc1)C(=O)OC(C)(C)C (Boc-Gly-Phe-OtBu) | 54.26%
10 | 2.26 µM |  | CN1CC(=O)N[C@@H](Cc2ccccc2)C1=O | 83.76%
11 | > 200 µM |  | COC(=O)[C@H](Cc1ccccc1)NC(=O)[C@H](CCCNC(=O)OCc1ccccc1)NC(=O)OC(C)(C)C | 40%
12 | 2.78 µM |  | CC(C)[C@H](NC(=O)[C@@H](CCCNC(=O)OCc1ccccc1)NC(=O)OC(C)(C)C)C(=O)OC(C)(C)C | 72.64%
13 |  | 2.5 µM | NCCCC(NC(=O)[C@H](Cc1ccccc1)NC(=O)C(CCCN)NC(=O)[C@@H](N)Cc1ccccc1)C(=O)O (stereo not given in full) (H-F[ξOrn]F[ξOrn]-OH) | 
14 | 3.38 µM |  | CN(CC(=O)OC(C)(C)C)C(=O)[C@H](Cc1ccccc1)NC(=O)OC(C)(C)C (Boc-Phe-[Sar]-OtBu) | 79.41%
15 | 3.09 µM |  | CC(C)[C@@H]1NC(=O)[C@@H](CCCNC(=O)OCc2ccccc2)NC1=O | 70.08%
16 | 3.23 µM |  | CC(C)[C@H](NC(=O)[C@H](Cc1ccccc1)NC(=O)OC(C)(C)C)C(=O)OC(C)(C)C (Boc-Phe-Val-OtBu) | 77.94%
17 | > 200 µM |  | CC(C)(C)OC(=O)N[C@@H](CCCNC(=O)OCc1ccccc1)C(=O)N[C@@H](Cc1ccccc1)C(=O)OC(C)(C)C | 35.29%
18 | 123 µM |  | O=C(NCCC[C@@H]1NC(=O)[C@H](Cc2ccccc2)NC1=O)OCc1ccccc1 | 72.93%
19 | 33.9 µM |  | CC(C)[C@H](NC(=O)[C@H](CCCNC(=O)OCc1ccccc1)NC(=O)OC(C)(C)C)C(=O)OC(C)(C)C | 55.73%
20 | 2.54 µM |  | O=C1N[C@@H](Cc2ccccc2)C(=O)N[C@H]1Cc1ccccc1 | 84.33%
21 | 66 µM |  | CC(C)[C@@H]1NC(=O)[C@H](CCCNC(=O)OCc2ccccc2)NC1=O | 69.23%
22 | 3.16 µM |  | CC(C)[C@H](NC(=O)CNC(=O)OC(C)(C)C)C(=O)OC(C)(C)C (Boc-Gly-Val-OtBu) | 59.55%
23 | 112 µM |  | CC(C)(C)OC(=O)N[C@@H](Cc1ccccc1)C(=O)N[C@@H](Cc1ccccc1)C(=O)OC(C)(C)C (Boc-Phe-Phe-OtBu) | 55.73%
24 | 2.45 µM |  | CC(C)[C@@H]1NC(=O)[C@H](C(C)C)NC1=O | 87.18%
25 | 3.12 µM |  | CC(C)[C@@H]1NC(=O)[C@H](CCCCNC(=O)OCc2ccccc2)NC1=O | 79.2%
26 | 3.63 µM |  | COC(=O)CN(C)C(=O)[C@H](Cc1ccccc1)NC(=O)OC(C)(C)C (Boc-Phe-[Sar]-OMe) | 79.41%
